Data reported in paper PMC6217529 (ACS Omega, 2018).
“Also recorded” adds a separate entry of the source.

Experiments:
[1] = system: platelets (PRP); experiment: Epinephrine-induced platelet aggregation in PRP; type: cell-based, human; conditions: agonist epinephrine
Summary of the method: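 Platelet-rich plasma (PRP) and platelet-poor plasma (PPP) were prepared from fresh blood of healthy human donors, and PRP was adjusted with PPP to 3.1 × 10^8 platelets/mL at 37 °C. PRP was pre-incubated with test compound (10, 20 or 30 μg) in a 0.25 mL reaction volume. Aggregation was started with 5 μM epinephrine and traced on a dual-channel optical lumi-aggregometer. Inhibition % was plotted against dose, from three independent experiments.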

[2] = system: mice; experiment: Hemorrhagic activity in mice, intradermal; type: in vivo; conditions: up to 100 μg
[3] = system: mice; experiment: Edema inducing activity in mice foot pads; type: in vivo; conditions: up to 100 μg

SMILES	ability to inhibit epinephrine-induced platelet aggregation (in words) [1]	hemorrhage in experimental mice (in words) [2]	edema in experimental mice (in words) [3]
Cn1c(-c2ccc(Br)s2)nc2cc(-c3nnc(-c4cc(-c5cc(F)cc(F)c5)nc5ccccc45)o3)ccc21 [8a, 2-(2-(5-Bromothiophen-2-yl)-1-methyl-1H-benzo[d]imidazol-5-yl)-5-(2-(3,5-difluorophenyl)quinolin-4-yl)-1,3,4-oxadiazole]	able to inhibit the epinephrine-induced platelet aggregation	anti-hemorrhagic	anti-edema; also recorded: active in preventing hemorrhage and edema
Cn1c(-c2ccc(Br)s2)nc2cc(-c3nnc(-c4cc(-c5ccc(Cl)cc5Cl)nc5ccccc45)o3)ccc21 [8d, 2-(2-(5-Bromothiophen-2-yl)-1-methyl-1H-benzo[d]imidazol-5-yl)-5-(2-(2,4-dichlorophenyl)quinolin-4-yl)-1,3,4-oxadiazole]	but not the 8d sample	anti-hemorrhagic	anti-edema; also recorded: active in preventing hemorrhage and edema
